Measurements reported in ChEMBL document CHEMBL4351001, “2-Aminoimidazole-based antagonists of the 5-HT6 receptor - A new concept in aminergic GPCR ligand design” (Eur J Med Chem, 2019).
≈ marks a conversion by molar mass, not a printed value. Calls of active or inactive are those of the source. The rule behind the calls is not given here.

What was measured:
[1] = target: T1, Muscarinic acetylcholine receptor M1 (Homo sapiens) (UniProt P11229); assay: Displacement of [3H] pirenzepine from human recombinant muscarinic M1 receptor at 10^-6 M measured after 60 mins by scintillation counter method relative to control
T1 sequence (whole entry): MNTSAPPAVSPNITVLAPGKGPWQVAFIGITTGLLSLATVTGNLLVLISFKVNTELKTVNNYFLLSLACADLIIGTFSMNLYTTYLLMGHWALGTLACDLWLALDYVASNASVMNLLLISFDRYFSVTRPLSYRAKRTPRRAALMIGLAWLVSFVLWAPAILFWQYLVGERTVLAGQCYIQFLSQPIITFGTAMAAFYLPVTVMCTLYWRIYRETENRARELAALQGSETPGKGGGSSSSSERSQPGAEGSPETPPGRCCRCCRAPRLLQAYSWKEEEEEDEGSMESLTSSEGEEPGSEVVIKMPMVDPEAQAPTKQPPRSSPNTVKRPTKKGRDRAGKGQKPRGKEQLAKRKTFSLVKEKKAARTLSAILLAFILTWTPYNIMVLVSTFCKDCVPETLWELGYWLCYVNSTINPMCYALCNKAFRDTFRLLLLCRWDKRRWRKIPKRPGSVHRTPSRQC

[2] = target: T2, Alpha-1A adrenergic receptor (Rattus norvegicus) (UniProt P43140); assay: Displacement of [3H] prazosin from rat alpha 1A adrenergic receptor at 10^-6 M measured after 60 mins by scintillation counter method relative to control
T2 sequence (whole entry): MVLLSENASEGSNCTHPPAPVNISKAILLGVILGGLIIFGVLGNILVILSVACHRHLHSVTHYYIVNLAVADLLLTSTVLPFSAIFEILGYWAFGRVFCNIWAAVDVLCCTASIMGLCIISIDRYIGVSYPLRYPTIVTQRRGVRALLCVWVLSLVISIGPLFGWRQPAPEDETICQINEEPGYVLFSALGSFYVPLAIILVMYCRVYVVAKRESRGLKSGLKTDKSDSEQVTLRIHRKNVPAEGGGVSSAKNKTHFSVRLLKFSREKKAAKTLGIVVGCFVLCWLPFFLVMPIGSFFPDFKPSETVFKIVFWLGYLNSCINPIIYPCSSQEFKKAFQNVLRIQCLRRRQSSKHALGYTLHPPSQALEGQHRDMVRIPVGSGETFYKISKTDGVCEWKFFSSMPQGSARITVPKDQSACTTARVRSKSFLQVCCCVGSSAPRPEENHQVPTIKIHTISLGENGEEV

[3] = Solubility of compound in water; assay type: physicochemical
[4] = target: T3, 5-hydroxytryptamine receptor 2C (Homo sapiens) (UniProt P28335); assay: Displacement of [3H]mesulergine from human recombinant 5HT2C serotonin receptor at 10^-6M incubated for 120 mins by scintillation counter method relative to control
T3 sequence (whole entry): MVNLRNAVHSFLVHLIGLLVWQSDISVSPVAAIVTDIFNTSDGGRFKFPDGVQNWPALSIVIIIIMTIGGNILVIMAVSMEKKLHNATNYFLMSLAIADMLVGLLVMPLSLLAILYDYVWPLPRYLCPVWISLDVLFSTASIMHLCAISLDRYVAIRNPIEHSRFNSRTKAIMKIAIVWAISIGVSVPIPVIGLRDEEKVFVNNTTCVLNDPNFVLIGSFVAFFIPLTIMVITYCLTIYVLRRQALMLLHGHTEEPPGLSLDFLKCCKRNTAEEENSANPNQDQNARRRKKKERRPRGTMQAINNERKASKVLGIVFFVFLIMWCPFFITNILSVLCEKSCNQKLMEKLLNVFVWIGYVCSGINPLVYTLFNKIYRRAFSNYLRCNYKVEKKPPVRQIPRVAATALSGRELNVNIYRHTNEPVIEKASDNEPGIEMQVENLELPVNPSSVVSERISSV

in vitro [5] = details: rat
[6] = target: T4, 5-hydroxytryptamine receptor 6 (Homo sapiens, UniProt P50406); assay: Antagonist activity at human 5HT6 receptor expressed in HEK293 cells assessed as inhibition of 5-CT induced cAMP production measured after 30 mins by TR-FRET assay; assay type: functional, cell-based
D(2) dopamine receptor = D(2) dopamine receptor (Homo sapiens, UniProt P14416); assay: Displacement of [3H]-methylspiperone from human D2 long receptor expressed in HEK293 cells measured after 1 hr by liquid scintillation counter method; assay type: cell-based
Method in brief: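 HEK293 membranes stably expressing human D2L receptor, incubated 1 h at 37°C, then filtered and retained radioactivity counted; (+)-butaclamol 1 μM defines nonspecific binding. Tested in triplicate at 7–8 concentrations (10⁻¹¹–10⁻⁴ M); Ki via Cheng-Prusoff, averaged over at least two independent experiments.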

[7] = target: Histamine H1 receptor (Homo sapiens) (UniProt P35367); assay: Displacement of [3H] pyrilamine from human recombinant H1 histamine receptor at 10^-6 M measured after 60 mins by scintillation counting method relative to control
in vitro [8] = details: rat; remark: listed apart in the source
[9] = target: T4, 5-hydroxytryptamine receptor 6; assay: Displacement of [3H]LSD from human 5HT6 receptor expressed in HEK293 cells measured after 1 hr by liquid scintillation counter method; assay type: cell-based
[10] = target: 5-hydroxytryptamine receptor 7 (Homo sapiens, UniProt P34969); assay: Displacement of [3H]-5-CT from human 5HT7 receptor expressed in HEK293 cells measured after 1 hr by liquid scintillation counter method; assay type: cell-based
[11] = target: 5-hydroxytryptamine receptor 2A (Homo sapiens, UniProt P28223); assay: Displacement of [3H]ketanserin from human 5HT2A receptor expressed in CHOK1 cells incubated for 1 hr by liquid scintillation counter method; assay type: cell-based; details: read-out: Ki
[12] = target: T5, 5-hydroxytryptamine receptor 1A (Homo sapiens, UniProt P08908); assay: Displacement of [3H]-8-OH-DPAT from human 5HT1A receptor expressed in HEK293 cells incubated for 1 hr by liquid scintillation counter method; assay type: cell-based
T5 sequence (P08908 whole entry): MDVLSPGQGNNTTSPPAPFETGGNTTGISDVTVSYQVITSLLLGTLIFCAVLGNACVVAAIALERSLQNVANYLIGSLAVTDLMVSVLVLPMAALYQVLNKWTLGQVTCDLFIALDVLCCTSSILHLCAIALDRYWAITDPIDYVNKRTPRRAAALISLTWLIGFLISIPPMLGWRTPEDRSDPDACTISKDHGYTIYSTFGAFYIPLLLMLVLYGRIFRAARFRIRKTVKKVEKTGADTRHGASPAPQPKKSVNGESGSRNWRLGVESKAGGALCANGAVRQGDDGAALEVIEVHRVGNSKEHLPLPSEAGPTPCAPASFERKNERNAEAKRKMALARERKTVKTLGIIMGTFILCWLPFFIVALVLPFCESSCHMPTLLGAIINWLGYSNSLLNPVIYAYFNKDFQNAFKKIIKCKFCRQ
Method in brief: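 HEK293 cells stably expressing human 5-HT1AR; membranes in 50 mM Tris–HCl, 0.1 mM EDTA, 4 mM MgCl2, 10 μM pargyline, 0.1% ascorbate; incubated 1 h at room temperature, then filtered. Nonspecific binding defined with 10 μM 5-HT.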

[13] = Stability of compound in rat liver microsomes; assay type: ADME, Microsome
Method in brief: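 Incubation in triplicate with rat liver microsomes at 37°C with NADP, G6P, G6P dehydrogenase and MgCl2. Verapamil and donepezil served as microsomal activity standards.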

[14] = target: 5-hydroxytryptamine receptor 2B (Homo sapiens) (UniProt P41595); assay: Antagonist activity at human recombinant 5HT2B receptor expressed in CHOK1 cells at 10^-6 M measured after 30 mins by HTRF assay relative to control; assay type: cell-based; parameters: scale not given: the % may be the effect or the level left
[15] = target: T6, Muscarinic acetylcholine receptor M5 (Homo sapiens) (UniProt P08912); assay: Displacement of [3H]4-DAMP from human recombinant muscarinic M5 receptor at 10^-6 M measured after 60 mins by scintillation counter method relative to control
T6 sequence (whole entry): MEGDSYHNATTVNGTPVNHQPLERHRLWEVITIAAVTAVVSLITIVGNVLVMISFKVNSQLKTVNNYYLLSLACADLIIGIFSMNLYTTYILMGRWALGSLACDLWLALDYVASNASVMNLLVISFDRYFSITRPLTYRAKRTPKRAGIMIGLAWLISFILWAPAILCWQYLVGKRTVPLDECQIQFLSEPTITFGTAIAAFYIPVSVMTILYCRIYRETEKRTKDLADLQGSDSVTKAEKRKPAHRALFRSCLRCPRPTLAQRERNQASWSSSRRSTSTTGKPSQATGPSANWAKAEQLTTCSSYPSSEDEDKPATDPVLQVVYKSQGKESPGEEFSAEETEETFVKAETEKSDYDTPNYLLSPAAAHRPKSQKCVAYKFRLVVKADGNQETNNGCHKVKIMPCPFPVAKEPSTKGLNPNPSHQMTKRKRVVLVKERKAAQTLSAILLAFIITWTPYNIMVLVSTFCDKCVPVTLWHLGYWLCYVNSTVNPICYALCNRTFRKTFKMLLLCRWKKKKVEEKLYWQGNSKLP

[16] = target: 5-hydroxytryptamine receptor 2B (Homo sapiens) (UniProt P41595); assay: Displacement of [3H] mesulergine from human recombinant 5HT2B receptor at 10^-6 M measured after 60 mins by scintillation counting method relative to control
Rattus norvegicus = assay: Reversal of scopolamine induced cognitive impairment impairment in Sprague-Dawley rat at 1 mg/kg, po pre treated for 2 hrs followed by scopolamine addition further treated for 30 mins and measured after 1 hr by novel object recognition test; assay type: functional, organism-based
Method in brief: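 Male Sprague–Dawley rats (~250 g); open-field habituation 5 min 24 h before test. Compounds p.o. 120 min and scopolamine 1.25 mg/kg i.p. 30 min before 3-min familiarization trial; 3-min recognition trial 1 h later. Exploration video-tracked; discrimination index computed; one-way ANOVA with Newman–Keuls; n = 9–10 per group; mean ± SEM.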

hERG (KCNH2) = hERG (KCNH2) (Homo sapiens, UniProt Q12809); assay: Displacement of [3H] dofetilide from human recombinant ERG at 10^-6 M measured after 60 mins by scintillation counting method relative to control; details: probe [3H]dofetilide
Chain of hERG (KCNH2) (Q12809 whole entry): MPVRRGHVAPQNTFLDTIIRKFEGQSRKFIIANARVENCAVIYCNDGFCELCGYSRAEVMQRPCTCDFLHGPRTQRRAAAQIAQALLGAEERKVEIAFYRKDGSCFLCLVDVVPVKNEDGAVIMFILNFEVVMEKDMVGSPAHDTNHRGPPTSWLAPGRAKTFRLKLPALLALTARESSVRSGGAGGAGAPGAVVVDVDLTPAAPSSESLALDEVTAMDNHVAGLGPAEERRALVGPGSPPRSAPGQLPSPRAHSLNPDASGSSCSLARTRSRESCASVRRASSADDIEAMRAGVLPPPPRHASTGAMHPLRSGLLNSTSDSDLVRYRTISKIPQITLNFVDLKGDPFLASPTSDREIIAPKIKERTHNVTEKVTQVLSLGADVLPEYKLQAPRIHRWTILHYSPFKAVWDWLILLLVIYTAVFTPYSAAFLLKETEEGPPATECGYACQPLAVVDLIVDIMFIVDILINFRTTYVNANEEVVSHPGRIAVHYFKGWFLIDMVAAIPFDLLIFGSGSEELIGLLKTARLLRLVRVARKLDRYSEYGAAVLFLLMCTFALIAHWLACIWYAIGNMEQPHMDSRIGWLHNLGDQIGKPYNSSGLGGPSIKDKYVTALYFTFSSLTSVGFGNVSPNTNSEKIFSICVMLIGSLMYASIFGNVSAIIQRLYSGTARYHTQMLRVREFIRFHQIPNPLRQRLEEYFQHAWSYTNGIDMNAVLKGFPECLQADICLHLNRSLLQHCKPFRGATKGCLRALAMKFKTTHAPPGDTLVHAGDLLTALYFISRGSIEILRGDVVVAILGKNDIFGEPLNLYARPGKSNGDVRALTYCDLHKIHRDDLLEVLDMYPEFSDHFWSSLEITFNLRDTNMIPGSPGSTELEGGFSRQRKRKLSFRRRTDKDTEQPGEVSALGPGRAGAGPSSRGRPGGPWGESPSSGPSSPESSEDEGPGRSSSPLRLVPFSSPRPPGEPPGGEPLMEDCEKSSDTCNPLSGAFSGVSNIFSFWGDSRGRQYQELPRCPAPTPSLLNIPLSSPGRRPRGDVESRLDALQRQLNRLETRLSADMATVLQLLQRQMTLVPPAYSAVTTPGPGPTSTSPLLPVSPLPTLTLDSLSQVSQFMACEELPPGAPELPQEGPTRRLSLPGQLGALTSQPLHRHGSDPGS

Chain of 5-hydroxytryptamine receptor 2B (Homo sapiens) (P41595 whole entry): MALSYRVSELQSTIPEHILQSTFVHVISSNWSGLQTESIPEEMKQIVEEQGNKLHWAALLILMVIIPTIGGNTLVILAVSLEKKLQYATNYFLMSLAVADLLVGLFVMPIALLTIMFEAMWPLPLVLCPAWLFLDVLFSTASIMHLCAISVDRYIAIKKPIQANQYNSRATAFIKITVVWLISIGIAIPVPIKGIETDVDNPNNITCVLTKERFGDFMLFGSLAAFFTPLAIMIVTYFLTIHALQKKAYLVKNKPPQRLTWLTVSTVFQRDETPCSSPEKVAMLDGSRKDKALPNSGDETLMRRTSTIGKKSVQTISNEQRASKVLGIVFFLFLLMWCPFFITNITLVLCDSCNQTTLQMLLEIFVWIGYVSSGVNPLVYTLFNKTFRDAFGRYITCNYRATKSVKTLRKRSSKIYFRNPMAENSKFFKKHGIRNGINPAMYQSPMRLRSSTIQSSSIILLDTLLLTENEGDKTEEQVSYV
Chain of 5-hydroxytryptamine receptor 7 (P34969 whole entry): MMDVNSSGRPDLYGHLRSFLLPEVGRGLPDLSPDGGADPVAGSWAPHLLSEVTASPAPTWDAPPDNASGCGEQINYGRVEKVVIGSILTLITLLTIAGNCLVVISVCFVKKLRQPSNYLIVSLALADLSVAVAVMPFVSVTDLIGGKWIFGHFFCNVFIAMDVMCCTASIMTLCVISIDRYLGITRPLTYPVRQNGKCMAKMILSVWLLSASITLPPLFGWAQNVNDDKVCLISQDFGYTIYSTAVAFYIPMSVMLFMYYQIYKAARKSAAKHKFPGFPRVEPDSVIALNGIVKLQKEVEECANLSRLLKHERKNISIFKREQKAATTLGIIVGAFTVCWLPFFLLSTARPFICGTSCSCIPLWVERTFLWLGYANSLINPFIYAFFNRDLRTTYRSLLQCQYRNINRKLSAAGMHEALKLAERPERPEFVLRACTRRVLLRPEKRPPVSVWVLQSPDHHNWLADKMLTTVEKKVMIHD
Chain of D(2) dopamine receptor (P14416 whole entry): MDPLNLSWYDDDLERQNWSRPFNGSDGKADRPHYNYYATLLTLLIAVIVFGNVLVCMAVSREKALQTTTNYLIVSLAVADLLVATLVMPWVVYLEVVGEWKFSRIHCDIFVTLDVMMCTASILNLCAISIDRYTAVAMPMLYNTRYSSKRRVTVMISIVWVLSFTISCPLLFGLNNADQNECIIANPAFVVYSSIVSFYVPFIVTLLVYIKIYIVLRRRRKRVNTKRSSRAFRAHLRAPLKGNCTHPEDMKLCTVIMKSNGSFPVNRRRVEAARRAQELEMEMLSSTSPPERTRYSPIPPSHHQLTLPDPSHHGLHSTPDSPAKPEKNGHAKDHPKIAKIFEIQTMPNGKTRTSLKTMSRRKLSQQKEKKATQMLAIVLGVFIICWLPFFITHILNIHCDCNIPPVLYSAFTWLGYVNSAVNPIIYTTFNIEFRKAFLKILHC
Chain of Histamine H1 receptor (Homo sapiens) (P35367 whole entry): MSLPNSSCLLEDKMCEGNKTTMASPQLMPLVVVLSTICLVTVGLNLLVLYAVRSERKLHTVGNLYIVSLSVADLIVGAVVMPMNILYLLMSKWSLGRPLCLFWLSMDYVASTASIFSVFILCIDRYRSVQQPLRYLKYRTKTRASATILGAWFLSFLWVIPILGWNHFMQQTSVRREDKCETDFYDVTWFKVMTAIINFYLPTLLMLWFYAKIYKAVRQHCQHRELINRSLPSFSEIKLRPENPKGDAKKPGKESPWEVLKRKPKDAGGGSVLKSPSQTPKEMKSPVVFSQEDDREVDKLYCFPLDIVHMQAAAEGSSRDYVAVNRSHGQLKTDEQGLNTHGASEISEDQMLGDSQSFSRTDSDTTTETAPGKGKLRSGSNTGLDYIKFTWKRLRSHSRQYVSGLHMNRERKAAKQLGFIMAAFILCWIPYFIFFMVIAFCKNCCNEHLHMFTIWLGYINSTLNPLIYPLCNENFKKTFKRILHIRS
Chain of 5-hydroxytryptamine receptor 2A (P28223 whole entry): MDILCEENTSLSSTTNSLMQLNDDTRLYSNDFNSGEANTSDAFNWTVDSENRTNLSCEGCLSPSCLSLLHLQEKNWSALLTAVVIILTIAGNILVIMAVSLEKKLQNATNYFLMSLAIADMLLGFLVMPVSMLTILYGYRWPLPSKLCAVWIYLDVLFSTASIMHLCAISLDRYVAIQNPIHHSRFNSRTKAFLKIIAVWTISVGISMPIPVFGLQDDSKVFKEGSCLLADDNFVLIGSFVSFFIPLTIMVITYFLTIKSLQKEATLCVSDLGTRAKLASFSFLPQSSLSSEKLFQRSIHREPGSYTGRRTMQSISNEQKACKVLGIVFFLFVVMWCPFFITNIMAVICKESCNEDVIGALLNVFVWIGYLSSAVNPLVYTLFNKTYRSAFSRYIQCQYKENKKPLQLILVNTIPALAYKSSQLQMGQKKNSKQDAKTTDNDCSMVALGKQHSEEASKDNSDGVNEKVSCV
T4 sequence (P50406 whole entry): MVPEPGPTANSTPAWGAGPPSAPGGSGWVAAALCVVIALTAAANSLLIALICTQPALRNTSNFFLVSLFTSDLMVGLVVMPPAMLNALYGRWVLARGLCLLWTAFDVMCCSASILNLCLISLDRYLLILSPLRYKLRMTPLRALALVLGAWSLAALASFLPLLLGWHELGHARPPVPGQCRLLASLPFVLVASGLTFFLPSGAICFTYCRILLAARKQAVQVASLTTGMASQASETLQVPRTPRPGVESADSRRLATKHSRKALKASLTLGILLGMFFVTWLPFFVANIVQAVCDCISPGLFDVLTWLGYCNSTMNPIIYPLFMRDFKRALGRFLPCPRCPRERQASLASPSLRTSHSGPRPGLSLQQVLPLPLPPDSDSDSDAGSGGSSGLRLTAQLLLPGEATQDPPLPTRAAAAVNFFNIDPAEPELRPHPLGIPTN

inhibition [2] [%]	inhibition [4] [%]	Ki (D(2) dopamine receptor) [nM]	Ki [9] [nM]	Ki [11] [nM]	microsomal CLint (in vitro [5]; microsomes) [µL/min/mg]	half-life (in vitro [8]; microsomes) [min]	Ki ([12]; read-out: Ki) [nM]	SMILES	solubility ([3]; buffer)	Stability [13]	Ki ([10]; read-out: Ki) [nM]	also measured
4	28	3980	21	1230				COc1ccc2c(c1)c(-c1[nH]c(NCC(F)F)nc1C)cn2S(=O)(=O)c1ccccc1				inhibition [1]: -4%; solubility ([3]; water, read-out: solubility): 1000 to 10000 µg/mL (≈ 2.24 to 22.4 mM); microsomal CLint (in vitro [5]; liver microsomes): 39 µL/min/mg; Kb [6]: 13 nM; inhibition [7]: 1%; half-life (in vitro [8]; liver microsomes): 36 min; Ki ([10]; hek293): Not Active; Ki ([12]; hek293): Not Active
		708	4	1170	104	13	> 10000	Cc1nc(N)[nH]c1-c1ccc2ccn(S(=O)(=O)c3ccccc3)c2c1.Cl	Soluble	Unstable	776	
12.2	71.6			100			> 10000	Cc1nc(N)[nH]c1-c1cn(S(=O)(=O)c2ccccc2)c2ccccc12				inhibition [1]: 3.8%; inhibition [15]: 7.6%; inhibition [16]: 4.5%
		> 10000	14		17.1	81		CCC(=O)Nc1nc(C)c(-c2cn(S(=O)(=O)c3ccccc3)c3ccc(OC)cc23)[nH]1	Insoluble	Stable	> 10000	
33.1	82			794			> 10000	COc1ccc2c(c1)c(-c1cnc(N)[nH]1)cn2S(=O)(=O)c1ccccc1				inhibition [1]: 6.7%; inhibition [15]: 5.6%; inhibition [16]: 1.7%
					17.6	79		COc1cc2c(cc1OC)C(=O)C(CC1CCN(Cc3ccccc3)CC1)C2 (stereo not drawn) [DONEPEZIL]				Activity (Rattus norvegicus): Active
								CC(=O)Nc1nc(C)c(-c2cn(S(=O)(=O)c3ccccc3)c3ccccc23)[nH]1.Cl				solubility ([3]; water, read-out: solubility): 100 to 10000 µg/mL; inhibition at 1 h, 1 µM (hERG (KCNH2)): 2.4%

SMILES	inhibition [2] [%]	inhibition [4] [%]	Ki (D(2) dopamine receptor) [nM]	Ki [9] [nM]	Ki [11] [nM]	microsomal CLint (in vitro [5]; microsomes) [µL/min/mg]	half-life (in vitro [8]; microsomes) [min]	Ki ([12]; read-out: Ki) [nM]	solubility ([3]; buffer)	Stability [13]	Ki ([10]; read-out: Ki) [nM]	also measured
CC(=O)Nc1nc(C)c(-c2cn(S(=O)(=O)c3ccccc3)c3ccccc23)[nH]1 [listing 1 of 2 here]	-1.5	22.4										Activity [14]: -1.9%; Kb [6]: 1.3 nM; inhibition [7]: -5.9%
CC(=O)Nc1nc(C)c(-c2ccc3ccn(S(=O)(=O)c4ccccc4)c3c2)[nH]1	-4.2				> 10000							inhibition [7]: -1.9%
O=S(=O)(c1ccccc1)n1cc(-c2c[n+]3cccnc3[nH]2)c2ccccc21.[Br-]				50	> 10000	230	6	> 10000	Soluble	Unstable	> 10000	
CC(=O)Nc1nc(C)c(-c2cn(S(=O)(=O)c3ccccc3)c3ccccc23)[nH]1 [listing 2 of 2 here]			> 10000	25	> 10000	7.3	190	> 10000	Insoluble	Stable	> 10000	
